Assay results as given in paper PMC3241894 (ACS chemical biology, 2011).

What was measured:
[1] = system: FKBP38 and Hsp90 binding interaction; assay: pure protein binding assay FKBP38 and Hsp90; parameters: species or system human; conditions: 100 nM Hsp90, 50 nM GST-FKBP38, 0–10 µM compound
HeLa cells = assay: Hsp90 over-expression experiments, cell survival; assay type: cell-based; conditions: pCMV-Hsp90 vs pCMV control, compound 1 50 µM, 2 5 µM, 17-AAG 100 nM
Method in brief: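 HeLa cells (~30% confluent) were co-transfected by PolyFect with HSP90α and HSP90β plasmids (0.5 µg each) or empty pCMV (1 µg). Hsp90 overexpression was checked by Western blot. After 24 h, cells received DMSO (control), test compound (50 or 5 µM) or 17-AAG (100 nM), and survival was read by CCK-8. Three repeats, mean ± SEM.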

[2] = system: FKBP52 and Hsp90 binding interaction; assay: pure protein binding assay FKBP52 and Hsp90; parameters: species or system human; conditions: 100 nM Hsp90, 50 nM GST-FKBP52, 0–10 µM compound
Hsp70 = Hsp70 up-regulation in compound-treated cells; assay type: cell-based; conditions: HCT-116 cells, 24 hours
Method in brief: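 HCT-116 cells exposed for 24 h to test compound (0–25 µM), or to 17-AAG (0–200 nM) as reference Hsp90 inhibitor. Cells were then harvested and lysed, and lysates probed for Hsp70 by Western blot with GAPDH as loading control. Experiments were repeated three times, reported as mean ± SEM, and compared by unpaired t-test.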

Question: What does the source list for `C=CCNC1=C2C[C@@H](C)C[C@H](OC)[C@H](O)[C@@H](C)/C=C(\C)[C@H](OC(N)=O)[C@@H](OC)/C=C\C=C(/C)C(=O)NC(=CC1=O)C2=O` [17-AAG, 17-(allylamino)-17-demethoxygeldanamycin]?
Answer: inhibition of binding between Hsp90 and FKBP38 [1]: do not affect; cytotoxic effect on Hsp90 over-expressing cells relative to control cells (HeLa cells): also true; inhibition of binding between Hsp90 and FKBP52 [2]: do not affect; Hsp70 up-regulation over control (Hsp70): 100%
